Compound activity as filed in PubChem BioAssay.
Hits are enriched below; roughly 4% of the tested compounds scored in any of these assays.
KCNQ1 pot = potentiators or activators of KCNQ1 channel, primary screen, cell-based, thallium flux, high-throughput. CHO-K1 KCNQ1, thallium flux FluxOR fluorescence; stronger effect = higher value. B-score at 10 µM. 310,000 tested, 0.35% active. Potassium voltage-gated channel subfamily KQT member 1 (Homo sapiens), P51787;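 active = fluorescence ratio B-score, a plate-corrected score, at least three library SD, with initial intensity B-score within 5 SD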
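assay system = KCNQ1-transfected CHO-K1 cells | medium = assay buffer with matched DMSO | probe or stimulus = depolarizing K+/Tl+ stimulus, K2SO4 and Tl2SO4 each 12.5 mM in 5x stock | dosing = single dose | incubation = dye 90 min, compound 20 min, room temperature | detection = kinetic FluxOR fluorescence, 10 s baseline plus 110 s post-stimulus | evaluation = ratio B score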
KCNK3 inh = human KCNK3 channel inhibitors, primary screen, CHO cells, FluxOR thallium flux, B-score. FluxOR fluorescence; stronger effect = lower value. Potassium channel subfamily K member 3 (Homo sapiens), O14649. B-score at 10 µM. 340,000 tested, 0.84% active;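 active = B-score under library mean minus 4 SD, starting fluorescence ratio at most library mean plus 5 SD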;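 note: more negative B-score means stronger inhibition of thallium flux through KCNK3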
KCNQ1 inh = inhibitors of human KCNQ1 channel, primary screen, cell-based, thallium flux, high-throughput; Potassium voltage-gated channel subfamily KQT member 1 (Homo sapiens), P51787; CHO-K1 KCNQ1, FluxOR thallium flux fluorescence; stronger effect = higher value; B-score at 10 µM; 310,000 tested, 1.3% active; AID 2642, 2010;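 active = compounds whose thallium flux B-score, printed positive for inhibition, exceeds three library SD while starting fluorescence stays within three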;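 note: channel opened by potassium depolarization with thallium stimulus after 20 min compound exposure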
hERG protect = hERG rescue from dofetilide block, primary screen, cell-based, CHO-hERG, FluxOR thallium flux, dofetilide IC70; Voltage-gated inwardly rectifying potassium channel KCNH2 (Homo sapiens), Q12809; dofetilide IC70 present; activation (rescue from dofetilide block), less the hit threshold, % at 10 µM; 310,000 tested, 0.51% active; AID 1511, 2009;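 active = activation above the mean of controls blocked by dofetilide plus 5 SD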;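 note: thallium influx through hERG after potassium depolarization seen as dye fluorescence rise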
KCNK9 inh = KCNK9 potassium channel inhibitors, primary screen, HEK293 cells, thallium flux | AID 488922, 2010 | FluxOR thallium flux fluorescence; stronger effect = lower value | 310,000 tested, 1.2% active | Potassium channel subfamily K member 9 (Homo sapiens), Q9NPC2 | B-score at 10 µM;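 active = ratio B-score over 3 SD below the library mean, with starting fluorescence within 5 SD of its mean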;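 note: negative B-score means less thallium flux so channel inhibition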
Target sequence (Q9NPC2 whole entry, looked up): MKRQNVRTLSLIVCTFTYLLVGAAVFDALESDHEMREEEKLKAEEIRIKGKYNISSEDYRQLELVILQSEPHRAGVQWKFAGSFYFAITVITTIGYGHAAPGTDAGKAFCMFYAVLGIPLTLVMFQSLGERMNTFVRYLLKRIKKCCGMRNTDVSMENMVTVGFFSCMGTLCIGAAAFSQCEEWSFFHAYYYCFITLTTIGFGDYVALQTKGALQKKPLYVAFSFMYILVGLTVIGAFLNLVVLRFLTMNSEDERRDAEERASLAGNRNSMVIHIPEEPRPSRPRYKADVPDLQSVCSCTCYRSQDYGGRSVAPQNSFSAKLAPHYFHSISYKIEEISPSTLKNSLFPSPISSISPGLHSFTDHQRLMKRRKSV
PHOSPHO1 inh = PubChem AID 1565. Phosphoethanolamine/phosphocholine phosphatase (Homo sapiens), Q8TCT1. recombinant PHOSPHO1, absorbance phosphatase assay. inhibition, % at 13.3 µM. 290,000 tested, 1.1% active; in the data active = inhibition above about 60%
Target sequence (Q8TCT1 whole entry, looked up): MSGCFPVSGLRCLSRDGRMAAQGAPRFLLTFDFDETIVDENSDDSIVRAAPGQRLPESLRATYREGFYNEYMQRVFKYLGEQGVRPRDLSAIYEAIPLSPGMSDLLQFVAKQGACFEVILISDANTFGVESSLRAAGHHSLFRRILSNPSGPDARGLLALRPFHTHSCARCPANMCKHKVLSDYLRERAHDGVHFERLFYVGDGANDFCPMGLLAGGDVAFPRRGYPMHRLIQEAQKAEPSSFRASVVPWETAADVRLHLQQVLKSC
KCNK9 inh conf = KCNK9 potassium channel inhibitors, confirmation, HEK293 cells, thallium flux, duplicate. shares compounds with KCNK9 inh. FluxOR thallium flux fluorescence. inhibition, % at 10 µM. 4,900 tested, 43% active. AID 492992, 2010;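 active = thallium signal inhibited by more than 5 SD of the compound-free buffer control wells, on both duplicate plates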;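 note: 0% = assay buffer control wells without compound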
Kir21 sel = mouse Kir2.1 channel inhibition, confirmation, selectivity assay for KCNK9 modulator project, cell-based, HEK293, thallium flux. Kir2.1 cells, FluxOR thallium flux fluorescence. inhibition, % at 10 µM. shares compounds with KCNK9 inh. 4,900 tested, 4% active;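 active = thallium signal drop more than 5 SD beyond the mean of the no-compound control wells, seen in both duplicate plates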;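 note: signal is fluorescence rise after thallium addition divided by baseline fluorescence; plate controls were assay buffer only for no effect and full block by chlorpromazine control for full effect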
HEK293 Tl ctr = thallium flux in non-induced HEK293 cells, confirmation, counter-screen for KCNK9 inhibitor project, cell-based, second counter screen, non-induced KCNK9-HEK293; FluxOR thallium flux; inhibition, % at 10 µM; shares compounds with KCNK9 inh; 4,900 tested, 40% active;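 active = thallium signal drop beyond 5 SD of the untreated control mean, on both duplicate plates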;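 note: plate controls were buffer only IC0 wells for no effect and SID17386958 at its maximal inhibitory level for full effect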
Numbers without * were called inactive; i = inactive; . = not tested or not shown.

SMILES | KCNQ1 pot | KCNK3 inh | KCNQ1 inh | hERG protect | KCNK9 inh | PHOSPHO1 inh | KCNK9 inh conf | Kir21 sel | HEK293 Tl ctr
O=C(CS(=O)(=O)c1c[nH]c2ccccc12)N1CCCCCC1 | i | i | i | -1.3 | i | -1.1 | . | . | .
CC(=O)c1cc(CC=C(C)C)c(O)cc1O | i | i | i | -9.8 | -8.65* | -7.5 | 27.0%* | i | i
CC[n+]1c(/C=C/c2ccc(OC)c(OC)c2)ccc2ccccc21 | i | i | i | -7.2 | i | 13.8 | . | . | .
Nc1c(C(=O)CSc2nccn2-c2ccc(Cl)cc2)c(=O)[nH]c(=O)n1C1CC1 | . | i | . | . | . | . | . | . | .
COc1cc(S(=O)(=O)N2CCN(Cc3ccc4c(c3)OCO4)CC2)c(C)cc1C | i | i | i | -6.7 | i | 10.4 | i | i | i
CCOc1ccc(Br)cc1S(=O)(=O)Nc1ccc(Cl)c(S(=O)(=O)N(C)C)c1 | i | i | i | -10.6 | i | -4.5 | . | . | .
CC(NC(=O)NC(=O)c1ccc(F)cc1)C1CC1 (stereo unspecified) | . | i | . | . | . | . | . | . | .
Cc1cc(C)cc(Oc2nc(C(F)(F)F)nc3ccccc23)c1 | i | i | i | -3.5 | i | 21.5 | i | i | 24.0%*
CC(C)N(C(=O)[C@H]1C[C@H](CC(=O)NC(C)(C)C)C(=O)N2CCc3c([nH]c4cc(-c5ccco5)ccc34)[C@]12C)C(C)C | . | i | . | . | . | . | . | . | .
C[n+]1ccccc1/C=N/O | i | i | i | -3.3 | i | 6.0 | . | . | .
Cc1ccccc1N(C(=O)c1csnn1)C(C(=O)NC1CCCCC1)c1ccncc1 (stereo unspecified) | i | i | i | -6.7 | i | 35.9 | . | . | .
CN(C)CCNC(=O)c1onc(CSc2ccc(F)cc2)c1C(=O)NCCN(C)C | i | i | i | -7.2 | i | 35.3 | . | . | .
Clc1ccc(CSc2snnc2-c2ccccc2)c(Cl)c1 | i | i | 7* | -17.4 | i | 12.6 | i | i | 25.0%*
O=C(CN(C(=O)c1ccc(Cl)cc1)C1CCCCC1)Nc1ccc(Cl)c([N+](=O)[O-])c1 | i | i | i | -8.0 | i | 9.1 | . | . | .
CCCCn1cnc2c(c(-c3ccccc3)c(-c3ccccc3)n2Cc2ccco2)c1=N | i | i | 10* | -26.5 | -13.3* | -16.6 | 44.5%* | i | i
O=C(Cc1ccccc1)NNC(=O)Nc1ccccc1 | i | i | i | -4.4 | i | 28.3 | . | . | .
COC(=O)c1ccccc1NC(=O)C1CCCN(S(=O)(=O)c2ccc(OC)cc2)C1 (stereo unspecified) | i | i | i | -8.1 | i | -17.3 | . | . | .
Cc1ccc(-c2csc(N(CC3CCCO3)C(=O)c3ccco3)n2)cc1 (stereo unspecified) | i | i | i | -11.6 | -8.59* | -5.0 | 43.0%* | i | 33.5%*
COc1cccc(/C=N/NC(=O)c2nc(-c3ccccc3)cc(-c3ccccc3)n2)c1O | i | i | i | -27.8 | -8.64* | 3.5 | i | i | i
O=C(CSc1ncnc2c1oc1ccccc12)c1cccs1 | i | i | i | -1.7 | i | 26.1 | . | . | .
c1cnc(N2CCN(c3ncnc4c3oc3ccccc34)CC2)nc1 | . | . | . | . | . | -0.2 | . | . | .
Cc1cc(C)c(S(=O)(=O)c2ccccc2C)c(OCC(C)(C)C)n1 | i | i | i | -7.9 | -10.5* | 4.1 | 43.5%* | i | 53.0%*
Cc1nnc(SCc2nnc(-c3ccccc3Br)o2)s1 | i | i | i | -7.9 | i | -12.4 | . | . | .
O=C(CSc1nnc2sc3ccccc3n12)NCc1ccc2c(c1)OCO2 | i | i | i | -7.4 | i | 8.5 | . | . | .
Cc1[nH]c2ccc(F)cc2c1CCN(Cc1ccncc1)C(=S)Nc1cccc(F)c1 | i | i | 7* | -11.2 | -8.13* | 32.8 | 36.0%* | i | 27.0%*
SMILES | KCNQ1 pot | KCNK3 inh | KCNQ1 inh | hERG protect | KCNK9 inh | PHOSPHO1 inh | KCNK9 inh conf | Kir21 sel | HEK293 Tl ctr
CC(C)(C)C1CCc2c(sc3c2C(=O)NC(c2ccco2)N3)C1 (stereo unspecified) | i | i | i | 2.0 | i | 13.5 | i | i | i
C=CCNC(=O)COC(=O)c1cc(S(=O)(=O)N2CCCCC2)ccc1Cl | i | i | i | -6.4 | i | 4.2 | . | . | .
COc1ccc(OC)c(Nc2nc(C3CC3)nc3c2nnn3Cc2ccccc2)c1 | i | i | i | -10.4 | i | 6.1 | i | i | i
CC(C)(C)OC(=O)C[C@H]1C/C=C\C[C@H](CC(=O)N(CCO)Cc2ccccc2)C(=O)N2CCC[C@H]2COC1=O | . | i | . | . | . | . | . | . | .
Cc1cc(C)c(O)c(-c2n[nH]c3c2C(c2cccc(O)c2)N(Cc2ccco2)C3=O)c1 (stereo unspecified) | i | i | i | -8.8 | -11.5* | 27.3 | 57.5%* | i | 41.0%*
COc1cc(OC)nc(Oc2ccccc2C(=O)Oc2ccccc2Cl)n1 | i | i | i | 1.1 | -11.3* | 28.7 | 42.0%* | i | 27.5%*
COc1cccc(OC)c1C(=O)NC(=S)NNC(=O)[C@H]1C[C@@H]1c1ccccc1 | i | i | i | -12.2 | i | 7.7 | . | . | .
CN1CCN(C(=S)NC(=O)c2cccc([N+](=O)[O-])c2)CC1 | i | i | i | -4.3 | i | 31.3 | . | . | .
COC(=O)c1ccccc1NC(=O)C1CCCN(S(=O)(=O)c2ccc(F)cc2)C1 (stereo unspecified) | i | i | i | -0.5 | i | 21.1 | i | i | i
